Data as given in ChEMBL document CHEMBL4334451, “Natural Alkaloid Berberine Activity against Pseudomonas aeruginosa MexXY-Mediated Aminoglycoside Resistance: In Silico and in Vitro Studies” (J Nat Prod, 2019).
Active and inactive are the calls of the source. The rule behind the calls is not given here.

Tests used:
Type in all cases: protein-complex assay
[1] = target: T1, MexXY/OprM (Pseudomonas aeruginosa (strain ATCC 15692 / DSM 22644 / CIP 104116 / JCM14847 / LMG 12228 / 1C / PRS 101 / PAO1)) (UniProt Q51487+Q9ZNG9+Q9ZNG8); test: Inhibition of MexXY/OPRM in Pseudomonas aeruginosa K767 assessed as reduction in bacterial resistance to tobramycin by measuring tobramycin MIC at 80 ug/ml incubated for 24 to 48 hrs by broth microdilution method (reference value: 0.25 ug/ml)
Method in brief: (§1)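 Broth microdilution per CLSI, with P. aeruginosa ATCC 27853 as reference strain, in 2-fold dilution series. Plates were incubated at 37°C and read for visible growth at 24 and 48 h. Berberine stock was in 50% DMSO/50% methanol, with final DMSO kept near 1%. Berberine was tested at 10–320 µg/ml, alone or at a fixed level with serial tobramycin.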

[2] = target: T1, MexXY/OprM (Pseudomonas aeruginosa (strain ATCC 15692 / DSM 22644 / CIP 104116 / JCM14847 / LMG 12228 / 1C / PRS 101 / PAO1)); test: Inhibition of MexXY/OPRM in Pseudomonas aeruginosa C15 assessed as reduction in bacterial resistance to tobramycin by measuring tobramycin MIC at 80 ug/ml incubated for 24 to 48 hrs by broth microdilution method (reference value: 8 ug/ml)
[3] = target: T1, MexXY/OprM (Pseudomonas aeruginosa (strain ATCC 15692 / DSM 22644 / CIP 104116 / JCM14847 / LMG 12228 / 1C / PRS 101 / PAO1)); test: Inhibition of MexXY/OPRM in Pseudomonas aeruginosa C30 assessed as reduction in bacterial resistance to tobramycin by measuring tobramycin MIC at 80 ug/ml incubated for 24 to 48 hrs by broth microdilution method (reference value: 8 ug/ml)
[4] = target: T1, MexXY/OprM (Pseudomonas aeruginosa (strain ATCC 15692 / DSM 22644 / CIP 104116 / JCM14847 / LMG 12228 / 1C / PRS 101 / PAO1)); test: Inhibition of MexXY/OPRM in Pseudomonas aeruginosa C51 assessed as reduction in bacterial resistance to tobramycin by measuring tobramycin MIC at 80 ug/ml incubated for 24 to 48 hrs by broth microdilution method (reference value: 0.125 ug/ml)
[5] = target: T1, MexXY/OprM (Pseudomonas aeruginosa (strain ATCC 15692 / DSM 22644 / CIP 104116 / JCM14847 / LMG 12228 / 1C / PRS 101 / PAO1)); test: Inhibition of MexXY/OPRM in Pseudomonas aeruginosa C59 assessed as reduction in bacterial resistance to tobramycin by measuring tobramycin MIC at 80 ug/ml incubated for 24 to 48 hrs by broth microdilution method (reference value: 64 ug/ml)
[6] = target: T1, MexXY/OprM (Pseudomonas aeruginosa (strain ATCC 15692 / DSM 22644 / CIP 104116 / JCM14847 / LMG 12228 / 1C / PRS 101 / PAO1)); test: Inhibition of MexXY/OPRM in Pseudomonas aeruginosa C60 assessed as reduction in bacterial resistance to tobramycin by measuring tobramycin MIC at 80 ug/ml incubated for 24 to 48 hrs by broth microdilution method (reference value: >128 ug/ml)
[7] = target: T1, MexXY/OprM (Pseudomonas aeruginosa (strain ATCC 15692 / DSM 22644 / CIP 104116 / JCM14847 / LMG 12228 / 1C / PRS 101 / PAO1)); test: Inhibition of MexXY/OPRM in Pseudomonas aeruginosa C61 assessed as reduction in bacterial resistance to tobramycin by measuring tobramycin MIC at 80 ug/ml incubated for 24 to 48 hrs by broth microdilution method (reference value: 64 ug/ml)
[8] = target: T1, MexXY/OprM (Pseudomonas aeruginosa (strain ATCC 15692 / DSM 22644 / CIP 104116 / JCM14847 / LMG 12228 / 1C / PRS 101 / PAO1)); test: Inhibition of MexXY/OPRM in Pseudomonas aeruginosa C73 assessed as reduction in bacterial resistance to tobramycin by measuring tobramycin MIC at 80 ug/ml incubated for 24 to 48 hrs by broth microdilution method (reference value: 128 ug/ml)
[9] = target: T1, MexXY/OprM (Pseudomonas aeruginosa (strain ATCC 15692 / DSM 22644 / CIP 104116 / JCM14847 / LMG 12228 / 1C / PRS 101 / PAO1)); test: Inhibition of MexXY/OPRM in Pseudomonas aeruginosa C83 assessed as reduction in bacterial resistance to tobramycin by measuring tobramycin MIC at 80 ug/ml incubated for 24 to 48 hrs by broth microdilution method (reference value: 128 ug/ml)
[10] = target: T1, MexXY/OprM (Pseudomonas aeruginosa (strain ATCC 15692 / DSM 22644 / CIP 104116 / JCM14847 / LMG 12228 / 1C / PRS 101 / PAO1)); test: Inhibition of MexXY/OPRM in Pseudomonas aeruginosa C89 assessed as reduction in bacterial resistance to tobramycin by measuring tobramycin MIC at 80 ug/ml incubated for 24 to 48 hrs by broth microdilution method (reference value: >128 ug/ml); method in brief: as §1
[11] = target: T1, MexXY/OprM (Pseudomonas aeruginosa (strain ATCC 15692 / DSM 22644 / CIP 104116 / JCM14847 / LMG 12228 / 1C / PRS 101 / PAO1)); test: Inhibition of MexXY/OPRM in Pseudomonas aeruginosa C95 assessed as reduction in bacterial resistance to tobramycin by measuring tobramycin MIC at 80 ug/ml incubated for 24 to 48 hrs by broth microdilution method (reference value: 32 ug/ml); method in brief: as §1
[12] = target: T1, MexXY/OprM (Pseudomonas aeruginosa (strain ATCC 15692 / DSM 22644 / CIP 104116 / JCM14847 / LMG 12228 / 1C / PRS 101 / PAO1)); test: Inhibition of MexXY/OPRM in Pseudomonas aeruginosa AR48 assessed as reduction in bacterial resistance to tobramycin by measuring tobramycin MIC at 80 ug/ml incubated for 24 to 48 hrs by broth microdilution method (reference value: 32 ug/ml)
[13] = target: T1, MexXY/OprM (Pseudomonas aeruginosa (strain ATCC 15692 / DSM 22644 / CIP 104116 / JCM14847 / LMG 12228 / 1C / PRS 101 / PAO1)); test: Inhibition of MexXY/OPRM in Pseudomonas aeruginosa PA14 assessed as bacterial growth up to 320 ug/ml incubated for 24 to 48 hrs by broth microdilution method; method in brief: as §1
[14] = target: T1, MexXY/OprM (Pseudomonas aeruginosa (strain ATCC 15692 / DSM 22644 / CIP 104116 / JCM14847 / LMG 12228 / 1C / PRS 101 / PAO1)); test: Inhibition of MexXY/OPRM in Pseudomonas aeruginosa C6 assessed as bacterial growth up to 320 ug/ml incubated for 24 to 48 hrs by broth microdilution method
Method in brief: (§2)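 Broth microdilution following CLSI guidelines, with P. aeruginosa ATCC 27853 as reference strain. Berberine was tested at 2-fold concentrations from 10 to 320 µg/ml, dissolved in 50% DMSO/50% methanol, with the top concentration set to keep final DMSO close to 1%. Plates were incubated at 37°C and read for visible growth at 24 and 48 h.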

[15] = target: T1, MexXY/OprM (Pseudomonas aeruginosa (strain ATCC 15692 / DSM 22644 / CIP 104116 / JCM14847 / LMG 12228 / 1C / PRS 101 / PAO1)); test: Inhibition of MexXY/OPRM in Pseudomonas aeruginosa C51 assessed as bacterial growth up to 320 ug/ml incubated for 24 to 48 hrs by broth microdilution method; method in brief: as §2
[16] = target: T1, MexXY/OprM (Pseudomonas aeruginosa (strain ATCC 15692 / DSM 22644 / CIP 104116 / JCM14847 / LMG 12228 / 1C / PRS 101 / PAO1)); test: Inhibition of MexXY/OPRM in Pseudomonas aeruginosa C76 assessed as bacterial growth up to 320 ug/ml incubated for 24 to 48 hrs by broth microdilution method; method in brief: as §2
[17] = target: T1, MexXY/OprM (Pseudomonas aeruginosa (strain ATCC 15692 / DSM 22644 / CIP 104116 / JCM14847 / LMG 12228 / 1C / PRS 101 / PAO1)); test: Inhibition of MexXY/OPRM in Pseudomonas aeruginosa C83 assessed as bacterial growth up to 320 ug/ml incubated for 24 to 48 hrs by broth microdilution method; method in brief: as §2
[18] = target: T1, MexXY/OprM (Pseudomonas aeruginosa (strain ATCC 15692 / DSM 22644 / CIP 104116 / JCM14847 / LMG 12228 / 1C / PRS 101 / PAO1)); test: Inhibition of MexXY/OPRM in Pseudomonas aeruginosa C84 assessed as bacterial growth up to 320 ug/ml incubated for 24 to 48 hrs by broth microdilution method; method in brief: as §1
[19] = target: T1, MexXY/OprM (Pseudomonas aeruginosa (strain ATCC 15692 / DSM 22644 / CIP 104116 / JCM14847 / LMG 12228 / 1C / PRS 101 / PAO1)); test: Inhibition of MexXY/OPRM in Pseudomonas aeruginosa C86 assessed as bacterial growth up to 320 ug/ml incubated for 24 to 48 hrs by broth microdilution method; method in brief: as §1
[20] = target: T1, MexXY/OprM (Pseudomonas aeruginosa (strain ATCC 15692 / DSM 22644 / CIP 104116 / JCM14847 / LMG 12228 / 1C / PRS 101 / PAO1)); test: Inhibition of MexXY/OPRM in Pseudomonas aeruginosa C89 assessed as bacterial growth up to 320 ug/ml incubated for 24 to 48 hrs by broth microdilution method; method in brief: as §1
[21] = target: T1, MexXY/OprM (Pseudomonas aeruginosa (strain ATCC 15692 / DSM 22644 / CIP 104116 / JCM14847 / LMG 12228 / 1C / PRS 101 / PAO1)); test: Inhibition of MexXY/OPRM in Pseudomonas aeruginosa C98 assessed as bacterial growth up to 320 ug/ml incubated for 24 to 48 hrs by broth microdilution method; method in brief: as §1
[22] = target: T1, MexXY/OprM (Pseudomonas aeruginosa (strain ATCC 15692 / DSM 22644 / CIP 104116 / JCM14847 / LMG 12228 / 1C / PRS 101 / PAO1)); test: Inhibition of MexXY/OPRM in Pseudomonas aeruginosa AR48 assessed as bacterial growth up to 320 ug/ml incubated for 24 to 48 hrs by broth microdilution method; method in brief: as §2
[23] = target: T1, MexXY/OprM (Pseudomonas aeruginosa (strain ATCC 15692 / DSM 22644 / CIP 104116 / JCM14847 / LMG 12228 / 1C / PRS 101 / PAO1)); test: Inhibition of MexXY/OPRM in Pseudomonas aeruginosa AR61 assessed as bacterial growth up to 320 ug/ml incubated for 24 to 48 hrs by broth microdilution method; method in brief: as §2
[24] = target: T1, MexXY/OprM (Pseudomonas aeruginosa (strain ATCC 15692 / DSM 22644 / CIP 104116 / JCM14847 / LMG 12228 / 1C / PRS 101 / PAO1)); test: Inhibition of MexXY/OPRM in Pseudomonas aeruginosa C6 assessed as reduction in bacterial resistance to tobramycin by measuring fold reduction in tobramycin MIC at 80 ug/ml incubated for 24 to 48 hrs by broth microdilution method
[25] = target: T1, MexXY/OprM (Pseudomonas aeruginosa (strain ATCC 15692 / DSM 22644 / CIP 104116 / JCM14847 / LMG 12228 / 1C / PRS 101 / PAO1)); test: Inhibition of MexXY/OPRM in Pseudomonas aeruginosa C83 assessed as reduction in bacterial resistance to tobramycin by measuring fold reduction in tobramycin MIC at 80 ug/ml incubated for 24 to 48 hrs by broth microdilution method

Q: What does the source list for `COc1ccc2cc3[n+](cc2c1OC)CCc1cc2c(cc1-3)OCO2` [BERBERINE]?
A: MIC [1]: 0.125 µg/mL; MIC [2]: 8 µg/mL; MIC [3]: 8 µg/mL; MIC [4]: < 0.125 µg/mL; MIC [5]: 32 µg/mL; MIC [6]: 64 µg/mL; MIC [7]: 16 µg/mL; MIC [8]: 64 µg/mL; MIC [9]: 32 µg/mL; MIC [10]: 64 µg/mL; MIC [11]: 4 µg/mL; MIC [12]: 8 µg/mL; inhibition [13]: inactive; inhibition [14]: inactive; inhibition [15]: inactive; inhibition [16]: inactive; inhibition [17]: inactive; inhibition [18]: inactive; inhibition [19]: inactive; inhibition [20]: inactive; inhibition [21]: inactive; inhibition [22]: inactive; inhibition [23]: inactive; fold change (FC) [24]: > 2; fold change (FC) [25]: > 2
